Test results reported in paper PMC3825418 (Investigational New Drugs, 2013).

How the values were obtained:
γ-H2AX = test: Flow cytometry for γ-H2AX expression; assay type: cell-based, human; conditions: for cells stained positive for γ-H2AX: 25 μM Etoposide, 200nM LTUSI54
PI3K isoforms = test: PI3K inhibition assay; assay type: biochemical; conditions: any of the PI3K isoforms; IC50 greater than 100 μM taken as not active; data not shown
DNA-PK = DNA-PK (Homo sapiens, UniProt P78527); test: DNA-PK inhibition assay; assay type: biochemical; conditions: IC50 greater than 100 μM taken as not active; data not shown
HeLa cells [1] = test: CellTox green cytotoxicity assay; assay type: cell-based, human; conditions: 24 h
HeLa cells [2] = test: Sulphorhodamine blue; assay type: cell-based, human; conditions: 25 μM Etoposide and/or 200nM LTUSI54, 4 h, 2 days recovery; vs control
How it was run: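 Sulphorhodamine B assay on HeLa cells seeded at 2x10^3 cells/well and left to adhere overnight. Treated 4 h with 25 μM Etoposide, 200nM test compound or both, then PBS-washed. Recovery 48 h in medium containing 200nM test compound, or DMSO only for control and Etoposide-alone wells. Absorbance read at 538 nm. Mean ± SEM of four replicates; two-tailed t-test vs control.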

HeLa cells [3] = test: Cell cycle analysis by flow cytometry; assay type: cell-based, human; conditions: 4 h treatment; for cells in G2/M phase / cells in S phase: vs control
How it was run: (§1)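 HeLa cells (DMEM, 10 % FBS) treated 4 h with 25 μM Etoposide, 200nM test compound or both, with or without 2 days recovery in medium containing test compound. Harvested, fixed in 70 % ethanol at −20 °C overnight, then stained with 25 μg/ml propidium iodide plus 100 μg/ml RNase for 30 min at 37 °C in the dark. Doublets and debris gated out. Mean ± SEM, three independent experiments.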

p53 = test: Human phospho-kinase array, p53; assay type: cell-based; conditions: HeLa cells, 4 h; 25 μM Etoposide, 200nM LTUSI54; vs control
How it was run: (§2)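 HeLa cells in small flasks treated 4 h with medium, 25 μM Etoposide, 200nM test compound or combination, then lysed. Human phospho-kinase antibody membranes incubated overnight at 4 °C with lysate at 150 μg/ml protein. Detection antibody cocktail 2 h at room temperature, streptavidin-HRP 30 min, then chemiluminescence at increasing exposures. Fold change vs control; two runs with duplicate spots.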

p38α = test: Human phospho-kinase array, p38α; assay type: cell-based; conditions: HeLa cells, 4 h; 25 μM Etoposide, 200nM LTUSI54; vs control
How it was run: as §2

HeLa cells [4] = test: Sub G1 analysis; assay type: cell-based, human; conditions: 25 μM Etoposide and/or 200nM LTUSI54, 4 h, 2 days recovery
How it was run: as §1

[5] = 4 h treatment followed by 2 days recovery

Row | Compound | cells stained positive for γ-H2AX (γ-H2AX; [5]) [%] | cells stained positive for γ-H2AX (γ-H2AX; after 4 h treatment) | inhibitory effect on PI3K isoforms (IC50) (PI3K isoforms) | inhibitory effect on DNA-PK (IC50) (DNA-PK) | cytotoxic effect (CellTox green) (HeLa cells [1]; 200nM) | CellTox fluorescence (HeLa cells [1]; 100 μM, control 191 RFUs, p <0.0001) [RFUs] | change in HeLa cell number (SRB) (HeLa cells [2]) | cells in G2/M phase (HeLa cells [3]; 2 days recovery) | cells in G2/M phase (HeLa cells [3]) | cells in S phase (HeLa cells [3]) | fold increase in activation of p53 (p53) [fold] | fold increase in activity (phosphorylation) of p38α (p38α) [fold] | fold decrease in γ-H2AX positive cells (γ-H2AX; 2 days recovery vs 4 h treatment) | apoptotic cells (sub G1 phase) (HeLa cells [4]) | cells in S phase (HeLa cells [3]; 2 days recovery) | cells in G1 phase (HeLa cells [3]; 2 days recovery, vs control and LTUSI54 alone (p < 0.0001))
1 | 2-((3-methoxybut-3en-2-yl)amino)-8methyl-4H-benzo[1,3]oxazin-4one [LTUSI54] | 2.7 | 7.3% | no inhibitory effect | no inhibitory effect | no cytotoxic effect | 299.3 | significant reduction in cell numbers | reduction of cells in G2/M phase | significant reduction of cells in G2/M phase | significant increase in cells in S phase | 1.5 | 3.645 | – | – | – | –
2 | COc1cc([C@@H]2c3cc4c(cc3[C@@H](O[C@@H]3O[C@@H]5CO[C@@H](C)O[C@H]5[C@H](O)[C@H]3O)[C@H]3COC(=O)[C@H]23)OCO4)cc(OC)c1O [Etoposide, reference compound] | 15 | about 80% | – | – | – | – | significant reduction in cell number | – | – | increase in cells in S phase | 3.5 | 2.64 | more than 5 fold | significant increase in apoptotic cells | significant increase | significant reduction in G1 cells
